Screens (PubChem BioAssay)
This is a sample that favours compounds with a hit; in the whole collection about 5.8% have one here.
IDH1 mut inh: blocks human IDH1 R132H reductase activity; O75874; diaphorase/resazurin fluorescence, 60 min; inhibition, % at 10 µM; actives 0.18% (n = 70,000); AID 624101; in the data active = inhibition above about 34%; inconclusive = no clear call, values can overlap the other calls; inactive = below about 11%;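 also: 0% = DMSO and 100% = no enzyme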
Pf Dd2 growth: blocks growth of Plasmodium falciparum Dd2 parasites | P. falciparum Dd2 growth, SYBR Green, 72 h; active compounds read low | activity change, % at 10 µM | actives 2.3% (n = 94,000) | AID 1159554; in the data active = activity change below about -80%; inconclusive = no clear call, values can overlap the other calls
GASC1 inh: inhibitors of human demethylase GASC-1 KDM4C; Q9H3R0; GST-KDM4C 2-372, H3K9me3 peptide, LANCE TR-FRET; inhibition, % at 12.5 µM; actives 0.15% (n = 96,000); AID 720574;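 active = mean replicate inhibition above about 25%, with at least 55% of replicates also reaching it, limit read from the data, passing the limit was not always enough; inconclusive = only one of those two conditions met; inactive = neither condition met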
Target sequence (Q9H3R0 2-372 limits assumed): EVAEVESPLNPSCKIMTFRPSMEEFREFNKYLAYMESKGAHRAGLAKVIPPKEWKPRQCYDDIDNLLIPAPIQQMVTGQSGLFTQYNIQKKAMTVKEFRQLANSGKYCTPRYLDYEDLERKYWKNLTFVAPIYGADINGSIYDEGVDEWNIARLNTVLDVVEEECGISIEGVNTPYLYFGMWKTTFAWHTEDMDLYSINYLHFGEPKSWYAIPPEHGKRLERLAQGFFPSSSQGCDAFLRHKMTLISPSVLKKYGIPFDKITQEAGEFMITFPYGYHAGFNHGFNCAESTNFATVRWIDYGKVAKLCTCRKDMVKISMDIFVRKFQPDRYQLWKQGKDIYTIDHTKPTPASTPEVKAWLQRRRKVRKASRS
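System: N-terminal GST-fused human GASC-1 (KDM4C) fragment, residues 2-372; amount: enzyme final amount 10 nM; incubation: reaction 30 min RT, detection step 1 h RT; medium: HEPES buffer, pH 7.5, plus ascorbate; technique: LANCE TR-FRET, Eu antibody, ULight-streptavidin, EDTA, ex 340 nm, em 618/671 nm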
T cruzi growth-1: inhibitors of T. cruzi proliferation; actives 5.9% (n = 77,000); T. cruzi beta-gal in NIH3T3, GalScreen luminescence, 90 h; AID 624255; inhibition, % at 8.34 µM;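 active = mean inhibition above about 93%, with at least 55% of replicates each passing it, limit read from the data, passing the limit was not always enough; inconclusive = only one of those two conditions holds; inactive = neither condition holds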
T cruzi growth-2: inhibitors of T. cruzi proliferation; actives 72% (n = 5,600); shares compounds with T cruzi growth-1; inhibition, % at 8.35 µM; T. cruzi beta-gal in NIH3T3, GalScreen luminescence, 90 h;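 active = mean replicate inhibition above about 95% and at least 55% of replicates individually reaching it, limit read from the data; inconclusive = only one of the two criteria is met; inactive = neither criterion is met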
T cruzi growth-3: Trypanosoma cruzi proliferation inhibition; T. cruzi beta-gal in NIH3T3, GalScreen luminescence, 90 h; shares compounds with T cruzi growth-1; actives 21% (n = 5,600); AID 651740; inhibition, % at 2.09 µM;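 active = mean inhibition above about 95%, with at least 55% of replicates also reaching it, limit read from the data; inconclusive = meets just one of the two conditions; inactive = meets neither condition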;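 also: plate controls were neutral control median for no effect and positive control median for full effect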
NIH3T3 tox: NIH/3T3 (mouse) viability loss; shares compounds with T cruzi growth-1; NIH/3T3 viability, CellTiter-Glo ATP luminescence, 90 h; cytotoxicity (signal decrease), % at 8.35 µM; actives 14% (n = 5,600);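 active = mean signal decrease across replicates above about 35% based on untreated-well scatter, with enough replicates individually passing, limit read from the data; inconclusive = no rule stated though some were filed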;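 also: 0% = median of neutral control wells and 100% = median of positive control wells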
3T3 cytotox 2: NIH/3T3 (mouse) viability loss; shares compounds with T cruzi growth-1; NIH/3T3 viability, CellTiter-Glo ATP luminescence, 90 h; inhibition, % at 24.9 µM; actives 56% (n = 5,600);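 active = mean loss of cell viability signal at or above a set limit, and enough replicates individually reaching it; inconclusive = meets only the mean limit or only the replicate share; inactive = meets neither condition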;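 also: 0% = median of neutral control wells and 100% = median of positive control wells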
Active calls of the source: *; ? = inconclusive; / = not tested or not shown.

SMILES	IDH1 mut inh	Pf Dd2 growth	GASC1 inh	T cruzi growth-1	T cruzi growth-2	T cruzi growth-3	NIH3T3 tox	3T3 cytotox 2
OC[C@@H]1[C@H](c2ccc(C#Cc3cccnc3)cc2)[C@H]2CN(Cc3ccccc3F)CCCCN12	/	-75	-1	114*	102*	113*	50*	104*
CCc1ccc(OCC(=O)Nc2sc3c(c2C(N)=O)CCCC3)c(Br)c1	0	/	/	/	/	/	/	/
Cc1cccc(NC(c2ccccc2[N+](=O)[O-])c2ccc3ccc(C)nc3c2O)n1 (stereo unspecified)	0	/	/	/	/	/	/	/
COc1ccccc1C#Cc1ccc([C@H]2[C@H]3CN(C(=O)C4CC4)CCCCN3[C@H]2CO)cc1	/	-21	/	101*	100*	57	30	48*
COc1ccc(CN(C)C[C@H]2OCCCC[C@H](C)Oc3ccc(NC(=O)C4CCCCC4)cc3C(=O)N([C@H](C)CO)C[C@H]2C)cc1	9	-53	2	107*	73	35	5	26*
CC=Cc1ccc2n(c1=O)C[C@@H]1[C@@H](CO)[C@H](C(=O)NCc3ccccc3Cl)N(S(C)(=O)=O)[C@H]21 (mixture of isomers)	/	/	0	98*	81	8	-13	2
COc1cc(-c2nc3ccccc3s2)cc(Br)c1OCC(=O)O	2	/	/	/	/	/	/	/
O=C(O)CCc1ccc(-c2ccc(F)cc2)n1-c1ccc(C(=O)O)cc1	1	/	/	/	/	/	/	/
CC(=O)N(C)C[C@@H]1Oc2cc(C#Cc3ccccc3F)ccc2S(=O)(=O)N([C@H](C)CO)C[C@H]1C	-5	-44	0	38	/	/	/	/
O=C(C[C@H]1C[C@H]2c3cc(NC(=O)Nc4ccc(C(F)(F)F)cc4)ccc3O[C@H]2[C@@H](CO)O1)NCc1ccc(Cl)cc1	-1	4	0	67	/	/	/	/
COc1ccc(-c2cc(C(F)(F)F)nc(SCC(=O)N(C)c3ccccc3)n2)cc1OC	0	/	/	/	/	/	/	/
COc1cccc(S(=O)(=O)N2CCCCN3[C@H](CO)[C@@H](c4ccc(C#CC5CC5)cc4)[C@H]3C2)c1	/	-27	-2	104*	98*	86	45*	105*
O=C(Nc1ccc(Cl)cc1C(=O)NCCO)c1ccc(Cl)cc1Cl	1	/	/	/	/	/	/	/
Cn1c(SCC(=O)Nc2ccc(Oc3ccccc3)cc2)nnc1-c1cccs1	0	/	/	/	/	/	/	/
COc1ccc(NC(=O)NCc2cc(C)n(C)n2)cc1OC	0	/	/	/	/	/	/	/
COCC(=O)N1[C@H](C#N)[C@H](c2ccc(C#Cc3ccccc3F)cc2)[C@H]1CO	/	-36	0	106*	99*	20	-17	?
N#C[C@@H]1[C@H](c2ccc(-c3ccccc3)cc2)[C@@H](CO)N1C(=O)Cc1ccccc1	/	-19	-2	101*	108*	51	21	53*
COc1ccc(S(=O)(=O)Nc2cccc3c2O[C@H](CN(C)Cc2ccc(Cl)c(Cl)c2)[C@H](C)CN([C@H](C)CO)C3=O)cc1	-1	27	3	-12	/	/	/	/
COCC(=O)N1[C@H](CO)[C@@H](c2ccc(C3=CCCCC3)cc2)[C@@H]1C#N	/	20	-4	?	108*	2	7	7
COc1ccc(S(=O)(=O)Nc2ccc3c(c2)CC(=O)N([C@H](C)CO)C[C@@H](C)[C@H](CN(C)Cc2ccc4c(c2)OCO4)O3)cc1	0	14	14	109*	108*	53	1	8
CCCC#Cc1ccc([C@H]2[C@@H](CO)N3CCCCN(C(=O)c4ccc5c(c4)OCO5)C[C@H]23)cc1	/	-39	0	117*	104*	79	51*	103*
CO[C@@H](CN(C)S(=O)(=O)c1ccc(Cl)cc1)[C@@H](C)CN([C@H](C)CO)S(=O)(=O)c1cccc(Cl)c1	-1	-40	-3	?	92	56	54*	79*
C[C@@H](O)[C@@H](O)[C@@H](O)C/C=N/NC(=O)c1cccc(C(=O)NO)c1	0	/	/	/	/	/	/	/
O=C1CC(O)[C@H]2[C@@H]3N1c1ccccc1[C@@]31CCN3C/C(=C/CO)[C@@H]2C[C@H]31 (stereo partly specified)	0	/	/	/	/	/	/	/
O=C(CSc1ccc2ccccc2n1)Nc1ccnc2ccccc12	-1	/	/	/	/	/	/	/
SMILES	IDH1 mut inh	Pf Dd2 growth	GASC1 inh	T cruzi growth-1	T cruzi growth-2	T cruzi growth-3	NIH3T3 tox	3T3 cytotox 2
CCN(CC(=O)Nc1cccc(OC)c1)S(=O)(=O)c1ccc2ccccc2c1	-1	/	/	/	/	/	/	/
Cc1ccccc1S(=O)(=O)N1CC[C@@H]2[C@@H](CO)N(C)c3ccc(-c4cccc(C#N)c4)cc3[C@@H]21	/	6	-10	100*	99*	64	14	61*
CN(C)C(=O)c1cccc(-c2ccc3c(c2)[C@H]2[C@H](CCN2C(=O)C2CC2)[C@H](CO)N3)c1	/	-7	1	99*	105*	71	-19	-6
CN(C)CC(=O)N1[C@@H](C#N)[C@@H](c2ccc(C#CC3CC3)cc2)[C@@H]1CO	/	-26	1	89	/	/	/	/
Cc1ccc(S(=O)(=O)NC(C)C(=O)Nc2cc([N+](=O)[O-])ccc2C)cc1 (stereo unspecified)	1	/	/	/	/	/	/	/
O=C([C@H]1[C@H](CO)[C@H]2Cn3c(cccc3=O)[C@@H]1N2Cc1cccc(Cl)c1)N1CCOCC1	/	/	-1	100*	-38	27	-10	-2
